Primed or numbered codes have the meaning given here. Ends that are not written are not given here. FITC′ = fluorescein isothiocyanate label
Experiments:
[1] = tested on: P. aeruginosa (strain PAO1); assay: Bacterial growth inhibition; type: cell-based, Pseudomonas aeruginosa; details: Fig. S3
How it was run: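 PAO1 grown from overnight culture (diluted 1:100 in LB without NaCl) at 37°C, 5% CO₂, 200 rpm to mid-log (OD₆₀₀ 0.5), pelleted, resuspended in Mueller-Hinton broth to OD₆₀₀ 0.1 (~10⁷ CFU/mL). Serially diluted FITC-labelled peptide added in triplicate; gentamycin 10 μg/mL positive control, PBS mock. OD₆₀₀ read every 30 min for 16 h at 37°C, 5% CO₂. Background-corrected mean OD normalised to PBS wells, as percentage.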

[2] = tested on: flow cell-grown P. aeruginosa PAO1 biofilms; assay: Peptide labeling of flow-grown biofilms by CLSM; type: cell-based, Pseudomonas aeruginosa; details: 24 h flow cell biofilms; for Biofilm labeling (CLSM): 2 μM peptide in PBS, 1 h, room temperature; for Labeling pattern / localization within biofilms (CLSM): 2 μM peptide, single slice at mid-height
[3] = tested on: P. aeruginosa aggregates (PAO1-mCherry) on A549 cells; assay: Epithelial cell infection model, CLSM colocalization with bacteria; type: cell-based, Pseudomonas aeruginosa; details: Cy5-labeled probes, Fig. S5
[4] = tested on: human primary neutrophils infected or not with PAO1-GFP+; assay: Human primary neutrophil infection model, imaging flow cytometry; type: cell-based
[5] = tested on: P. aeruginosa-infected wounds; assay: In vivo optical imaging in mouse infected wound model; design: species or system female BALB/c athymic nude mice; details: 6 h post probe injection, p<0.0035, Fig. S7
How it was run: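 Wounded mice (6 mm dorsal biopsies, 48 h recovery) had wounds inoculated with ~10⁷ cells of a 50:50 lux-tagged/TdTomato PAO1 mix or PBS. Cy5-labelled peptide probe (60 nmoles, tail vein) or PBS was injected 24 h later; groups n=4, 3, 2. Isoflurane-anaesthetised mice were imaged at 3, 6 and 18 h. Bioluminescence integration was 2 s; fluorescence excitation was 640 nm. ROI wound Cy5 was normalised to surrounding non-wound tissue.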

[6] = tested on: P. aeruginosa-infected wounds; assay: Ex vivo CLSM of sectioned wound tissue; type: in vivo, female BALB/c athymic nude mice; details: harvested after 18 h imaging
How it was run: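 Two 6 mm full-thickness dorsal wounds per mouse, occlusive dressing, 48 h recovery. Wounds were then inoculated with 60 μL containing ~10⁷ cells of a 50:50 mix of lux-tagged and TdTomato PAO1, or mock-treated with PBS. Cy5-labelled peptide probe, 60 nmoles, was given by tail vein 24 h later. After the 18 h imaging point, mice were CO₂-euthanised. Wounds were DAPI-stained (1 μg/mL, 10 min), fixed in 4% PFA for 24 h, OCT cryosectioned and imaged by CLSM.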

[7] = tested on: planktonic P. aeruginosa cells (PAO1, TdTomato); assay: Probe binding to planktonic cells by flow cytometry; type: cell-based, Pseudomonas aeruginosa; details: 10, 5 or 1 μM, 30 min, room temperature, Fig. S2
How it was run: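 PAO1 with constitutive TdTomato plasmid was diluted 1:100 in LB without NaCl and grown 3 h at 37°C, 200 rpm, to mid-log. Cells were pelleted, resuspended in PBS at 10⁸ CFU/mL, labelled with FITC-peptide, washed, and fixed in 4% PFA for 20 min. 10,000 events per sample, gated on FSC/SSC and excluding low-TdTomato events. FITC MFI was normalised to autofluorescence. Two biological replicates, mean ± standard deviation.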

[8] = tested on: Human A549 type II alveolar epithelial cells; assay: Epithelial cell infection model, CLSM colocalization with epithelial cells; type: cell-based; details: uninfected A549 cells, Fig. S8
How it was run: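 A549 cells seeded at 20,000/well in RPMI 1640 with 10% FBS and 100 U pen/strep for 3 days to ~70% confluency, then prelabelled with 1 μM cell tracker blue for 20 min at 37°C. Washed twice in warm PBS, stained with 2 μM FITC-labelled peptide for 1 h at 37°C, washed twice, fixed in 4% paraformaldehyde for 30 min. CLSM with 60x oil objective.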

| Substance | Biofilm labeling (CLSM) [2] | Labeling pattern / localization within biofilms (CLSM) [2] | Labeling of planktonic P. aeruginosa cells (FITC MFI, flow cytometry) [7] | Targeting of epithelial cells in the absence of infection [8] | further results |
| --- | --- | --- | --- | --- | --- |
| (4Iph)(f)LPNSNHIKQGL-Cy5^b [4Iphf-HN17-Cy5] | retained similar biofilm targeting properties | – | – | – | Bactericidal effects against P. aeruginosa [1]: no bactericidal effects; Targeting in the epithelial cell infection model (Cy5 probes) [3]: biofilm specificity in the epithelial cell infection model; Percentage of neutrophils that were Cy5+ ([4]; each of the four populations): greater than 87%; Colocalization between Cy5 and GFP (similarity feature) ([4]; every cell, all infected neutrophils regardless of morphology): < 0.2; Percentage of neutrophils that were Cy5+ ([4]; infected neutrophils with irregular morphology): 99.8%; Percentage of neutrophils that were Cy5+ ([4]; uninfected cells with normal morphology): 87.8%; Cy5 signal enhancement in infected wounds vs PBS-treated wounds [5]: reached statistical significance compared to PBS-treated wounds; Cy5 fluorescence in sectioned wound tissue (CLSM) ([6]; infected wound): intense, multi-focal pockets; Cy5 fluorescence in sectioned wound tissue (CLSM) ([6]; uninfected wound): minimal Cy5 fluorescence |
| (4Iph)(f)LPNSNHIKQGL-FITC^b [4Iphf-HN17-FITC] | biofilm labeling was observed | penetrated into biofilms | to a lesser degree than LG21-FITC and LL37-FITC | did not target epithelial cells in the absence of infection | – |
| ^aFITC-KRNQRMARYRRGT ({FITC′}-KRNQRMARYRRGT) [UBIsc-FITC, reference compound] | failed to label biofilms | – | minimal targeting of P. aeruginosa cells | – | – |
| ^aFITC-LLGDFFRKSKEKIGKEFKRIVQRIKDFLRNLVPRTES [LL37-FITC, reference compound] | biofilm labeling was observed | localized to the periphery of biofilms | greatest targeting of planktonic cells | – | – |
| ^aFITC-LLPIVGNLLKSLLGWKRKRFG [LG21-FITC] | biofilm labeling was observed | localized to the periphery of biofilms | greatest targeting of planktonic cells | did not target epithelial cells in the absence of infection | – |
| ^aFITC-TGRAKRRMQYNRR [UBI29-41-FITC, reference compound] | failed to label biofilms | – | minimal targeting of P. aeruginosa cells | – | – |
| ^aFITC-WPRRPWRR ({FITC′}-WPRRPWRR) [WR8-Pro-FITC] | complete lack of binding | – | minimal targeting of P. aeruginosa cells | – | – |
| ^aFITC-WWKKWWKK [WK8-FITC] | biofilm labeling was observed | penetrated into biofilms | to a lesser degree than LG21-FITC and LL37-FITC | moderate targeting of these cells | – |
| ^aFITC-WWRRWWR [WR8-FITC] | biofilm labeling was observed | penetrated into biofilms | to a lesser degree than LG21-FITC and LL37-FITC | moderate targeting of these cells | – |

Source: paper PMC7429274 (ACS infectious diseases, 2020)
